Key:
[1] = biological target: T1, Toll-like receptor 7 (Homo sapiens) (UniProt Q9NYK1); experiment: Activation of human TLR7 expressed in HEK293XL assessed as fold induction of NF-kappaB activity at 50 ug/ml after 18 hrs by reporter gene assay relative to control
T1 sequence (whole entry): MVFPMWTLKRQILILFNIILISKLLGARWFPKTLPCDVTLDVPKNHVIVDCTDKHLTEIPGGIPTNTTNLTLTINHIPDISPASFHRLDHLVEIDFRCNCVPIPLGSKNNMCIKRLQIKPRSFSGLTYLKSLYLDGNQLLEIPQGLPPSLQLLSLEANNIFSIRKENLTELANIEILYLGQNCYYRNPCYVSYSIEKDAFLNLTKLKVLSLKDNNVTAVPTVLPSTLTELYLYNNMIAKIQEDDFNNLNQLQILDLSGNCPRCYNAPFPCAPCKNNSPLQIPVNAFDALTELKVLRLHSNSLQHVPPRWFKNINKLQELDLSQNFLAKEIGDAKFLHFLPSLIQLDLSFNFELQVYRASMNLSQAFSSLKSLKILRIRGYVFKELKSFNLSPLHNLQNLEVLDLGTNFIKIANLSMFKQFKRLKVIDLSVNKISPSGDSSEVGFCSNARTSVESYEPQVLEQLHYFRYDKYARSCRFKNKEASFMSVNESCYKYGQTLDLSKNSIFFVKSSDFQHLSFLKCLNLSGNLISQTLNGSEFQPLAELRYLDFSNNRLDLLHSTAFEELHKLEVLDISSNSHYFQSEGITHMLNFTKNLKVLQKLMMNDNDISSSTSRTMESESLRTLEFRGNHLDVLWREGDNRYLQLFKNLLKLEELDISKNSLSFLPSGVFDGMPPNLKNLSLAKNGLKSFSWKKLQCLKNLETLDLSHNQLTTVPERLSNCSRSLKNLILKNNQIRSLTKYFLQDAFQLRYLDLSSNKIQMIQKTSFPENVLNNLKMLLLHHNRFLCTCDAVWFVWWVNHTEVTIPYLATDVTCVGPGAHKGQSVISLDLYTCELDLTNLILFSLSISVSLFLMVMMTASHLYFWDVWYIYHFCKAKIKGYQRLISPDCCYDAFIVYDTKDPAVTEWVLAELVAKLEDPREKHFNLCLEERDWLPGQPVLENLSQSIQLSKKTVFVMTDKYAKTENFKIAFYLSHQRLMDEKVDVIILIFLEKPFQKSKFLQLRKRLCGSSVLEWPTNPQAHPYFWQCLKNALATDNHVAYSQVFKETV
Summary of the method: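 HEK293 cells stably expressing human TLR7 or TLR8, transiently transfected with SEAP reporter plasmid; medium replaced, SIMRA compounds added, 18 h incubation. Supernatant SEAP measured by QuantiBlue; expressed as fold increase in NF-κB activity over PBS control. Tabulated data at 50 μg/mL, representative of three independent experiments.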

Homo sapiens = species: Homo sapiens; experiment: Ratio of human TLR7 activity to human TLR8 activity
Summary of the method: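 TLR7/TLR8 ratio computed from fold NF-κB (SEAP reporter) activation in HEK293 cells stably expressing human TLR7 versus TLR8, compounds at 50 μg/mL, 18 h exposure; representative of three independent experiments.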

fold change (FC) [1]	Ratio (Homo sapiens)	Compound
20.1	20.1	Nc1ccn([C@@H]2O[C@H](COP(=O)(S)O[C@H]3[C@@H](O)[C@H](n4cnc5c(N)ncnc54)O[C@@H]3COP(=O)(S)O[C@H]3[C@@H](O)[C@H](n4cnc5c(N)ncnc54)O[C@@H]3CO)[C@@H](OP(=O)(S)OC[C@H]3O[C@@H](n4ccc(=O)[nH]c4=O)[C@H](O)[C@@H]3OP(=O)(S)OC[C@H]3O[C@@H](n4ccc(=O)[nH]c4=O)[C@H](O)[C@@H]3OP(=O)(S)OC[C@H]3O[C@@H](n4ccc5c(=O)[nH]c(N)nc54)[C@H](O)[C@@H]3OP(=O)(S)OC[C@H]3O[C@@H](n4cnc5c(N)ncnc54)[C@H](O)[C@@H]3OP(=O)(S)OC[C@H]3O[C@@H](n4ccc5c(=O)[nH]c(N)nc54)[C@H](O)[C@@H]3OP(=O)(S)OC[C@H]3O[C@@H](n4ccc(N)nc4=O)[C@H](O)[C@@H]3OP(=O)(S)OC[C@H]3O[C@@H](n4ccc(=O)[nH]c4=O)[C@H](O)[C@@H]3OP(=O)(S)OC[C@H]3O[C@@H](n4ccc(=O)[nH]c4=O)[C@H](O)[C@@H]3OP(=O)(S)OCC(O)COP(=O)(S)O[C@H]3[C@@H](O)[C@H](n4ccc(=O)[nH]c4=O)O[C@@H]3COP(=O)(S)O[C@H]3[C@@H](O)[C@H](n4ccc(=O)[nH]c4=O)O[C@@H]3COP(=O)(S)O[C@H]3[C@@H](O)[C@H](n4ccc(N)nc4=O)O[C@@H]3COP(=O)(S)O[C@H]3[C@@H](O)[C@H](n4ccc5c(=O)[nH]c(N)nc54)O[C@@H]3COP(=O)(S)O[C@H]3[C@@H](O)[C@H](n4cnc5c(N)ncnc54)O[C@@H]3COP(=O)(S)O[C@H]3[C@@H](O)[C@H](n4ccc5c(=O)[nH]c(N)nc54)O[C@@H]3COP(=O)(S)O[C@H]3[C@@H](O)[C@H](n4ccc(=O)[nH]c4=O)O[C@@H]3COP(=O)(S)O[C@H]3[C@@H](O)[C@H](n4ccc(=O)[nH]c4=O)O[C@@H]3COP(=O)(S)O[C@H]3[C@@H](O)[C@H](n4ccc(N)nc4=O)O[C@@H]3COP(=O)(S)O[C@H]3[C@@H](O)[C@H](n4cnc5c(N)ncnc54)O[C@@H]3COP(=O)(S)O[C@H]3[C@@H](O)[C@H](n4cnc5c(N)ncnc54)O[C@@H]3CO)[C@H]2O)c(=O)n1 (stereo partly drawn)
30	50	Nc1ccn([C@@H]2O[C@H](CO)[C@@H](OP(=O)(S)OC[C@H]3O[C@@H](n4ccc(=O)[nH]c4=O)[C@H](O)[C@@H]3OP(=O)(S)OC[C@H]3O[C@@H](n4ccc5c(=O)[nH]c(N)nc54)[C@H](O)[C@@H]3OP(=O)(S)OC[C@H]3O[C@@H](n4cnc5c(N)ncnc54)[C@H](O)[C@@H]3OP(=O)(S)OC[C@H]3O[C@@H](n4ccc(N)nc4=O)[C@H](O)[C@@H]3OP(=O)(S)OC[C@H]3O[C@@H](n4ccc5c(=O)[nH]c(N)nc54)[C@H](O)[C@@H]3OP(=O)(S)OC[C@H]3O[C@@H](n4cnc5c(N)ncnc54)[C@H](O)[C@@H]3OP(=O)(S)OC[C@H]3O[C@@H](n4ccc5c(=O)[nH]c(N)nc54)[C@H](O)[C@@H]3OP(=O)(S)OC[C@H]3O[C@@H](n4ccc(N)nc4=O)[C@H](O)[C@@H]3OP(=O)(S)OC[C@H]3O[C@@H](n4ccc(=O)[nH]c4=O)[C@H](O)[C@@H]3OP(=O)(S)OC[C@H]3O[C@@H](n4ccc(=O)[nH]c4=O)[C@H](O)[C@@H]3OP(=O)(S)OCC(O)COP(=O)(S)O[C@H]3[C@@H](O)[C@H](n4ccc(=O)[nH]c4=O)O[C@@H]3COP(=O)(S)O[C@H]3[C@@H](O)[C@H](n4ccc(=O)[nH]c4=O)O[C@@H]3COP(=O)(S)O[C@H]3[C@@H](O)[C@H](n4ccc(N)nc4=O)O[C@@H]3COP(=O)(S)O[C@H]3[C@@H](O)[C@H](n4ccc5c(=O)[nH]c(N)nc54)O[C@@H]3COP(=O)(S)O[C@H]3[C@@H](O)[C@H](n4cnc5c(N)ncnc54)O[C@@H]3COP(=O)(S)O[C@H]3[C@@H](O)[C@H](n4ccc5c(=O)[nH]c(N)nc54)O[C@@H]3COP(=O)(S)O[C@H]3[C@@H](O)[C@H](n4ccc(N)nc4=O)O[C@@H]3COP(=O)(S)O[C@H]3[C@@H](O)[C@H](n4cnc5c(N)ncnc54)O[C@@H]3COP(=O)(S)O[C@H]3[C@@H](O)[C@H](n4ccc5c(=O)[nH]c(N)nc54)O[C@@H]3COP(=O)(S)O[C@H]3[C@@H](O)[C@H](n4ccc(=O)[nH]c4=O)O[C@@H]3COP(=O)(S)O[C@H]3[C@@H](O)[C@H](n4ccc(N)nc4=O)O[C@@H]3CO)[C@H]2O)c(=O)n1 (stereo partly drawn)
14.7	3	Nc1ccn([C@@H]2O[C@H](COP(=O)(S)O[C@H]3[C@@H](O)[C@H](n4cnc5c(N)ncnc54)O[C@@H]3CO)[C@@H](OP(=O)(S)OC[C@H]3O[C@@H](n4ccc(=O)[nH]c4=O)[C@H](O)[C@@H]3OP(=O)(S)OC[C@H]3O[C@@H](n4ccc(=O)[nH]c4=O)[C@H](O)[C@@H]3OP(=O)(S)OC[C@H]3O[C@@H](n4ccc5c(=O)[nH]c(N)nc54)[C@H](O)[C@@H]3OP(=O)(S)OC[C@H]3O[C@@H](n4cnc5c(N)ncnc54)[C@H](O)[C@@H]3OP(=O)(S)OC[C@H]3O[C@@H](n4cnc5c(N)ncnc54)[C@H](O)[C@@H]3OP(=O)(S)OC[C@H]3O[C@@H](n4ccc(N)nc4=O)[C@H](O)[C@@H]3OP(=O)(S)OC[C@H]3O[C@@H](n4ccc(=O)[nH]c4=O)[C@H](O)[C@@H]3OP(=O)(S)OC[C@H]3O[C@@H](n4ccc(=O)[nH]c4=O)[C@H](O)[C@@H]3OP(=O)(S)OC[C@H]3O[C@@H](n4ccc5c(=O)[nH]c(N)nc54)[C@H](O)[C@@H]3OP(=O)(S)OCC(O)COP(=O)(S)O[C@H]3[C@@H](O)[C@H](n4ccc5c(=O)[nH]c(N)nc54)O[C@@H]3COP(=O)(S)O[C@H]3[C@@H](O)[C@H](n4ccc(=O)[nH]c4=O)O[C@@H]3COP(=O)(S)O[C@H]3[C@@H](O)[C@H](n4ccc(=O)[nH]c4=O)O[C@@H]3COP(=O)(S)O[C@H]3[C@@H](O)[C@H](n4ccc(N)nc4=O)O[C@@H]3COP(=O)(S)O[C@H]3[C@@H](O)[C@H](n4cnc5c(N)ncnc54)O[C@@H]3COP(=O)(S)O[C@H]3[C@@H](O)[C@H](n4cnc5c(N)ncnc54)O[C@@H]3COP(=O)(S)O[C@H]3[C@@H](O)[C@H](n4ccc5c(=O)[nH]c(N)nc54)O[C@@H]3COP(=O)(S)O[C@H]3[C@@H](O)[C@H](n4ccc(=O)[nH]c4=O)O[C@@H]3COP(=O)(S)O[C@H]3[C@@H](O)[C@H](n4ccc(=O)[nH]c4=O)O[C@@H]3COP(=O)(S)O[C@H]3[C@@H](O)[C@H](n4ccc(N)nc4=O)O[C@@H]3COP(=O)(S)O[C@H]3[C@@H](O)[C@H](n4cnc5c(N)ncnc54)O[C@@H]3CO)[C@H]2O)c(=O)n1 (stereo partly drawn)
9.1	6.5	Nc1ccn([C@@H]2O[C@H](COP(=O)(S)O[C@H]3[C@@H](O)[C@H](n4cnc5c(N)ncnc54)O[C@@H]3CO)[C@@H](OP(=O)(S)OC[C@H]3O[C@@H](n4ccc(=O)[nH]c4=O)[C@H](O)[C@@H]3OP(=O)(S)OC[C@H]3O[C@@H](n4ccc(=O)[nH]c4=O)[C@H](O)[C@@H]3OP(=O)(S)OC[C@H]3O[C@@H](n4ccc5c(=O)[nH]c(N)nc54)[C@H](O)[C@@H]3OP(=O)(S)OC[C@H]3O[C@@H](n4cnc5c(N)ncnc54)[C@H](O)[C@@H]3OP(=O)(S)OC[C@H]3O[C@@H](n4ccc(N)nc4=O)[C@H](O)[C@@H]3OP(=O)(S)OC[C@H]3O[C@@H](n4ccc(=O)[nH]c4=O)[C@H](O)[C@@H]3OP(=O)(S)OC[C@H]3O[C@@H](n4ccc(=O)[nH]c4=O)[C@H](O)[C@@H]3OP(=O)(S)OC[C@H]3O[C@@H](n4ccc5c(=O)[nH]c(N)nc54)[C@H](O)[C@@H]3OP(=O)(S)OC[C@H]3O[C@@H](n4cnc5c(N)ncnc54)[C@H](O)[C@@H]3OP(=O)(S)OCC(O)COP(=O)(S)O[C@H]3[C@@H](O)[C@H](n4cnc5c(N)ncnc54)O[C@@H]3COP(=O)(S)O[C@H]3[C@@H](O)[C@H](n4ccc5c(=O)[nH]c(N)nc54)O[C@@H]3COP(=O)(S)O[C@H]3[C@@H](O)[C@H](n4ccc(=O)[nH]c4=O)O[C@@H]3COP(=O)(S)O[C@H]3[C@@H](O)[C@H](n4ccc(=O)[nH]c4=O)O[C@@H]3COP(=O)(S)O[C@H]3[C@@H](O)[C@H](n4ccc(N)nc4=O)O[C@@H]3COP(=O)(S)O[C@H]3[C@@H](O)[C@H](n4cnc5c(N)ncnc54)O[C@@H]3COP(=O)(S)O[C@H]3[C@@H](O)[C@H](n4ccc5c(=O)[nH]c(N)nc54)O[C@@H]3COP(=O)(S)O[C@H]3[C@@H](O)[C@H](n4ccc(=O)[nH]c4=O)O[C@@H]3COP(=O)(S)O[C@H]3[C@@H](O)[C@H](n4ccc(=O)[nH]c4=O)O[C@@H]3COP(=O)(S)O[C@H]3[C@@H](O)[C@H](n4ccc(N)nc4=O)O[C@@H]3COP(=O)(S)O[C@H]3[C@@H](O)[C@H](n4cnc5c(N)ncnc54)O[C@@H]3CO)[C@H]2O)c(=O)n1 (stereo partly drawn)

— ChEMBL document CHEMBL1154352, “Toll-like receptor 7 selective synthetic oligoribonucleotide agonists: synthesis and structure-activity relationship studies” (J Med Chem, 2009)
